Calls of active or inactive are those of the source. The rule behind the calls is not given here.
Columns and labels:
Rattus norvegicus [1] = assay: Antiarthritic activity in Lewis rat model of Complete Freund's adjuvant-induced arthritis assessed as reduction in paw swelling at 0.1 mg/kg, po qd administered for 21 days after CFA injection and measured weekly three times upto day 21 by water displacement plethysmometry; assay type: functional; settings: time 21.0 day
In short: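 Male Lewis rats, 200−225 g, n = 8 per group. Immunized at the tail base with 100 μL of 10 mg/mL ground Mycobacterium butyricum in incomplete Freund's adjuvant. Oral dosing once daily in PEG300 vehicle from the day of immunization for 21 days, at 0.03, 0.1 or 1.0 mg/kg. Dexamethasone 0.1 mg/kg PO QD as positive control. Paw volume by water displacement plethysmometry, day 7 to day 21.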

[2] = Plasma concentration in Lewis rat at 1 mg/kg, po measured at 4 hr; assay type: ADME, organism-based; settings: Lewis, plasma
In short: (§1)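 Lewis rats received a single oral 1.0 mg/kg dose as solution or suspension in PEG300. Blood was drawn retro-orbitally under isoflurane at 4 h and 24 h, within the blood lymphocyte reduction study. n = 3−4 per group, group mean reported.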

[3] = Plasma concentration in Lewis rat at 1 mg/kg, po measured at 24 hrs; assay type: ADME, organism-based; settings: Lewis, plasma; in short: as §1
Rattus norvegicus [4] = assay: Reduction in circulating lymphocytes count in Lewis rat blood at 1 mg/kg, po measured at 4 hrs by hematology analyzer based analysis; assay type: functional; parameters: scale not given: the % may be the effect or the level left
In short: (§2)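 Lewis rats were given an oral dose as a solution or suspension in PEG300, with controls receiving vehicle only. Blood was taken by retro-orbital bleeding under isoflurane at 4 and 24 h. Lymphocytes were counted on a hematology analyzer. Reduction is relative to the vehicle group, averaged over the animals in each group (n = 3−4).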

[5] = Selectivity index, ratio of EC50 for agonist activity at human S1P3 expressed in CHO cell membranes to EC50 for agonist activity at human S1P1 expressed in CHO cell membranes; assay type: cell-based
[6] = molecular target: Sphingosine 1-phosphate receptor 3 (Homo sapiens, UniProt Q99500); assay: Agonist activity at human S1P3 expressed in CHO cell membranes assessed as stimulation of [35S]-GTPgamma-S binding measured after 45 mins by liquid scintillation counting method; parameters: species or system Cell membrane
[7] = molecular target: Sphingosine 1-phosphate receptor 1 (Homo sapiens, UniProt P21453); assay: Agonist activity at human S1P1 expressed in CHO cell membranes assessed as stimulation of [35S]-GTPgamma-S binding measured after 45 mins by liquid scintillation counting method; parameters: species or system Cell membrane
In short: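 S1P1/CHO cell membranes at 3 μg protein/well with 3-fold compound dilutions. [35S]GTPγS 0.2 nM final, 45 min at room temperature. Filter-plate capture, water washes, scintillation counting. EC50 taken at 50% of each compound's own Ymax.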

Rattus norvegicus [8] = assay: Reduction in circulating lymphocytes count in Lewis rat blood at 1 mg/kg, po measured at 24 hrs by hematology analyzer based analysis; assay type: functional; parameters: scale not given: the % may be the effect or the level left; in short: as §2
[9] = Ratio of plasma concentration in Lewis rat at 1 mg/kg, po measured at 4 hrs to plasma concentration in Lewis rat at 1 mg/kg, po measured at 24 hrs; assay type: ADME, organism-based; settings: in vivo

Chain of Sphingosine 1-phosphate receptor 1 (P21453 whole entry): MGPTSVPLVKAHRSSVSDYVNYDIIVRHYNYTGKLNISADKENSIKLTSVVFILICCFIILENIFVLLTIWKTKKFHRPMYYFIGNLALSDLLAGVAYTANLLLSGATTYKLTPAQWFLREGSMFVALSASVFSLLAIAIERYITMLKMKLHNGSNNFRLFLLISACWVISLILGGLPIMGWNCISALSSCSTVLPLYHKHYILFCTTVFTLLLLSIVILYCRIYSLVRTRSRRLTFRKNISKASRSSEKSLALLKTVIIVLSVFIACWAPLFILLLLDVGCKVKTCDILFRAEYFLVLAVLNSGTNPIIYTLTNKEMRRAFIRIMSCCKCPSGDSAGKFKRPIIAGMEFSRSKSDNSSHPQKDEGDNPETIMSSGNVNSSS
Chain of Sphingosine 1-phosphate receptor 3 (Q99500 whole entry): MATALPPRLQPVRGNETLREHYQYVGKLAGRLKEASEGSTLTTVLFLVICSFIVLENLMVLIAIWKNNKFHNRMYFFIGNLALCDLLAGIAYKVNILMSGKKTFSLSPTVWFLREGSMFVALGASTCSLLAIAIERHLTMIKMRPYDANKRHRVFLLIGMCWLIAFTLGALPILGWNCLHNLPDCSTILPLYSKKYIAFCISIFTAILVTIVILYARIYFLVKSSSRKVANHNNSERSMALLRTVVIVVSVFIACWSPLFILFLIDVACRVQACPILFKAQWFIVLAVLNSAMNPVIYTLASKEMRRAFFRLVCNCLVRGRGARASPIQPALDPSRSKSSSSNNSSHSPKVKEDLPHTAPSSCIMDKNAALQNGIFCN

| SMILES | concentration at 4 h [2] | concentration at 24 h [3] | EC50 [6] | EC50 [7] | Ratio [9] | Activity (Rattus norvegicus [1]) | Activity (Rattus norvegicus [4]) | Ratio EC50 [5] | Activity (Rattus norvegicus [8]) |
| --- | --- | --- | --- | --- | --- | --- | --- | --- | --- |
| C[C@@H]1C[C@H]2[C@@H]3CCC4=CC(=O)C=C[C@]4(C)[C@@]3(F)[C@@H](O)C[C@]2(C)[C@@]1(O)C(=O)CO |  |  |  |  |  | Active |  |  |  |
| O=C(O)C1CN(Cc2ccc3c(c2)CCc2c-3noc2-c2ccc(C3CCCCC3)c(C(F)(F)F)c2)C1 | 68 nM | 17 nM | 2100 nM | 0.98 nM | 4 |  | 35% | 2100 | 32% |
| O=C(O)C1CN(Cc2ccc3c(c2)CCc2nc(-c4onc(-c5ccccc5)c4C(F)(F)F)oc2-3)C1 | 110 nM | 11 nM | 920 nM | 5.5 nM | 10 |  | 62% | 170 | 2% |

Now from value to molecule, other results behind:

| concentration at 4 h [2] | concentration at 24 h [3] | EC50 [6] | EC50 [7] | Ratio [9] | SMILES | Activity (Rattus norvegicus [1]) | Activity (Rattus norvegicus [4]) | Ratio EC50 [5] | Activity (Rattus norvegicus [8]) |
| --- | --- | --- | --- | --- | --- | --- | --- | --- | --- |
| 190 nM | 4 nM | 1200 nM | 0.87 nM | 48 | Cc1cc2c(cc1CN1CC(C(=O)O)C1)CCc1c-2noc1-c1noc(-c2ccccc2)c1C(F)(F)F |  | 85% | 1400 | 34% |
| 150 nM | 26 nM | 1400 nM | 0.33 nM | 6 | O=C(O)C1CN(Cc2ccc3c(c2)CCc2c-3noc2-c2nsc(-c3ccccc3)c2C(F)(F)F)C1 |  | 82% | 4200 | 85% |
| 330 nM | 56 nM | > 31000 nM | 0.25 nM | 6 | O=C(O)C1CN(Cc2ccc3c(c2)OCc2c-3noc2-c2onc(-c3ccccc3)c2C(F)(F)F)C1 |  | 82% | > 120000 | 89% |
| 320 nM | 46 nM | 15000 nM | 1.6 nM | 7 | O=C(O)C1CN(Cc2cc3c(cc2F)-c2noc(-c4noc(-c5ccccc5)c4C(F)(F)F)c2CC3)C1 |  | 74% | 9400 | 79% |
| 120 nM | 1 nM | 1300 nM | 1 nM | 120 | O=C(O)C1CN(Cc2ccc3c(c2)CCc2c-3noc2-c2onc(-c3ccccn3)c2C(F)(F)F)C1 |  | 82% | 1300 | 69% |
